Runt-CBFb FRET = blocks binding of human RUNX1 Runt domain to CBFb | Cerulean-Runt/Venus-CBFb FRET ratio 530/480, 1 h | inhibition, % at 20 µM | hit rate 0.46% among 220,000 | AID 1496;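 active = inhibition over about 50% at 20 µM in the single-dose screen, limit read from the data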
Target sequence (Q01196 whole entry, looked up, the tested form may be a part): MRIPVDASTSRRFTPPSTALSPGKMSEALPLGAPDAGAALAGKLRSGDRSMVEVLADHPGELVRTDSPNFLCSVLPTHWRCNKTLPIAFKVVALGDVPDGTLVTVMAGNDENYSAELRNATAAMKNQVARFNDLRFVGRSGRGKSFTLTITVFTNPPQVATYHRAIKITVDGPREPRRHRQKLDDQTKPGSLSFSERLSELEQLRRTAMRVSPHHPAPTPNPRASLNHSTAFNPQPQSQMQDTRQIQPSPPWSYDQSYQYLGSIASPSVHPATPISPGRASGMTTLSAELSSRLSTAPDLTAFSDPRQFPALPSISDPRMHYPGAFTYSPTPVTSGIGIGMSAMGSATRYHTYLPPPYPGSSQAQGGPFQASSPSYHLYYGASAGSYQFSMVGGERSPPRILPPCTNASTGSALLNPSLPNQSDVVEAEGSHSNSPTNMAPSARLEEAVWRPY
Target sequence (Q13951 whole entry, looked up, the tested form may be a part): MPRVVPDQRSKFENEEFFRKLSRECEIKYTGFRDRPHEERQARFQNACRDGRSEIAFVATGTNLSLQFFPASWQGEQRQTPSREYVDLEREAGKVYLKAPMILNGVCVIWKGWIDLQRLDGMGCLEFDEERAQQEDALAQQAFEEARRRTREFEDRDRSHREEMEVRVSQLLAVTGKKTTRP
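Assay system: Cerulean-Runt domain / Medium: Tris 50 mM pH 7.5, KCl, K2SO4, 0.01% BSA / Timing: protein complex preformed 1 h, compound exposure 1 h, room temperature, dark / Measured by: FRET, excitation 422 nm, emission at 530 and 480 nm / Evaluation: loss of energy transfer signal / Control set: 5 µM unlabeled CBFb as full-inhibition high control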
RanGTP-Imp inh = disruptors of Ran-importin-beta complex formation – biochemical, FRET, CFP-Ran, YFP-importin-beta, homogeneous, primary screen. cell-free CFP-Ran/YFP-importin-beta FRET ratio. inhibition, % (no concentration beside the values). hit rate 1.1% among 300,000. AID 2216;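 active = more than half of the replicate wells show a fall in the fluorescence ratio signal beyond about 16%, limit read from the data, passing the limit was not always enough; inconclusive = exactly half of the replicate wells pass the set limit; inactive = fewer than half of replicates pass the limit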
TNF death inh = blocks TNF-alpha induced death of Jurkat FADD-/- cells | Jurkat FADD-/- TNF necroptosis rescue, ATP luminescence, 24 h; 0 = TNF only, 100 = no-TNF cells | activation (protection from cell death), % at 10 µM | hit rate 0.068% among 220,000 | AID 463075;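 active = activation, meaning protection from cell death, of at least 50% relative to plate controls; inactive = activation below 50%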;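 also: necroptosis triggered by 40 ng/mL TNF-alpha added together with compound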
Runt-SMMHC FRET = Runt domain-CBFb-SMMHC interaction inhibition; inhibition, % at 20 µM; AID 1434; hit rate 0.74% among 220,000; Cerulean-Runt/Venus-CBFb-SMMHC FRET ratio 530/480, 1 h; Q01196+Q13951;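 active = mean inhibition across duplicate retests at 20 µM reaching about 50%, limit read from the data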;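 also: inhibitors lower the FRET ratio by blocking Runt binding to CBFb-SMMHC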
Hck-Nef inh = blocks Nef-activated human Hck kinase | P08631 | Recombinant Hck-YEEI plus Nef, Z-Lyte FRET kinase assay | inhibition, % at 20 µM | hit rate 0.68% among 220,000 | AID 463187;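 active = Hck-Nef kinase inhibition above about 50%, limit read from the data; inactive = inhibition below that limit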
zVAD death inh = L929 zVAD cell death inhibition; hit rate 0.38% among 220,000; L929 zVAD necroptosis rescue, ATP luminescence, 24 h; with zVAD 60 µM; viability rescue, % at 10 µM; AID 1377;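 active = activation, scaled between plate controls, above about 75%, limit read from the data; inactive = activation under that limit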
Hck Nef conf = confirmation of Hck-Nef kinase inhibitors | shares compounds with Hck-Nef inh | Recombinant Hck-YEEI:Nef, Z-Lyte FRET kinase assay | AID 463188 | calls only at 10 µM | hit rate 28% among 1,300;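 active = average inhibition of at least 50%, with Z-scores no higher than 3 in both the phospho-tyrosine peptide and fluorescence counterscreens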
Of the large screens only hits and unclear results are named; the others gave an inactive call (follow-up assays come after a bar, where shown). A selection: hits, their analogues and other compounds. The true share with any hit is near 2.1%.

Cc1c(C(=O)O)cccc1-c1ccc(/C=C2\SC(=O)NC2=O)o1	none (no result: Runt-CBFb FRET, TNF death inh, Runt-SMMHC FRET, Hck-Nef inh, zVAD death inh)
O=c1cc(-c2ccccc2)nc2c(-c3ccccc3)c(C(F)(F)F)[nH]n12	Hck-Nef inh 57 | Hck Nef conf inactive
CCc1noc(C)c1C(=O)N(C)CC(=O)Nc1ccc(OC)cc1	none (no result: Runt-CBFb FRET, TNF death inh, Runt-SMMHC FRET, Hck-Nef inh, zVAD death inh)
COC(=O)[C@@H](NCc1cccc(CN[C@H](C(=O)OC)c2ccccc2)c1)c1ccccc1	none (no result: Runt-CBFb FRET, TNF death inh, Runt-SMMHC FRET, Hck-Nef inh, zVAD death inh)
O=C(Nc1c2c(nc3ccccc13)CCCC2)c1ccccc1Cl	none
C/C(=C/CCC(C)[C@H]1CC[C@@]2(C)C3=C(CC[C@]12C)[C@@]1(C)CCC(=O)C(C)(C)[C@@H]1CC3)C(=O)O (stereo partly specified)	Hck-Nef inh 100.4 | Hck Nef conf active
O=C(O)c1ccc(-c2ccc(/C=C3\NC(=O)N(Cc4ccc(Cl)cc4)C3=O)o2)cc1Cl	RanGTP-Imp inh 58, Hck-Nef inh 53 | Hck Nef conf inactive
CCOC(=O)CN1C(=O)S/C(=C\c2ccc(-c3cccc(C(=O)O)c3C)o2)C1=O	none (no result: Runt-CBFb FRET, TNF death inh, Runt-SMMHC FRET, Hck-Nef inh, zVAD death inh)
COc1ccc(OC)c(NC(=O)Cn2cc(C#N)c3cc(Br)ccc32)c1	Hck-Nef inh 69 | Hck Nef conf inactive
CCC/C=N/NC(=O)c1cccc(Br)c1	Hck-Nef inh 119.4 | Hck Nef conf inactive
C=CCN=c1scc(-c2ccco2)n1/N=C/c1ccc(O)c(O)c1O	Hck-Nef inh 56 | Hck Nef conf inactive
COc1ccc(-c2ccc(-c3noc(-c4ccccc4)n3)c(OC)n2)cc1	RanGTP-Imp inh 29.8
CCCn1c(C(CO)Nc2nc(C)cs2)nc2ccccc21 (stereo unspecified)	none (no result: Runt-CBFb FRET, TNF death inh, Runt-SMMHC FRET, Hck-Nef inh, zVAD death inh)
O=C(N/N=C\c1ccc(F)cc1)c1ccc(Cn2cc(Br)c([N+](=O)[O-])n2)o1	Hck-Nef inh 62.2 | Hck Nef conf active
Cc1ccsc1C1NC(=O)c2c(sc3c2CCN(C)C3)N1 (stereo unspecified)	Runt-CBFb FRET 106.4, RanGTP-Imp inh 132.2, Runt-SMMHC FRET 72.7
COc1ccccc1N1C(=N)S/C(=C\c2ccc(-c3ccccc3C(=O)O)o2)C1=O	Hck-Nef inh 60 | Hck Nef conf active
NS(=O)(=O)c1ccc(N2N=C(c3ccc(Br)cc3)CC2c2ccc(F)cc2)cc1 (stereo unspecified)	RanGTP-Imp inh 23, Hck-Nef inh 117 | Hck Nef conf inactive
Cn1cnc(NCc2ccccc2)c1[N+](=O)[O-]	none
O=c1[nH]ncc(N/N=C\c2cccs2)c1Cl	Hck-Nef inh 59 (no result: RanGTP-Imp inh) | Hck Nef conf active
COc1ccc(NC(=O)CSc2nncn2C)cc1	none (no result: Runt-CBFb FRET, TNF death inh, Runt-SMMHC FRET, Hck-Nef inh, zVAD death inh)
CC1(C)CCC[C@]2(C)C(CS(=O)c3ccccc3)=C(C=O)CC[C@@H]12 (stereo partly specified)	none (no result: Runt-CBFb FRET, TNF death inh, Runt-SMMHC FRET, Hck-Nef inh, zVAD death inh)
O=C(Nc1cccc(-c2nc3ccccc3[nH]2)c1)c1cccc(NC(=O)c2ccco2)c1	Hck-Nef inh 73.6 | Hck Nef conf active
CCc1ccc(NC(=O)CSc2nncn2-c2cccnc2)cc1	none (no result: Runt-CBFb FRET, TNF death inh, Runt-SMMHC FRET, Hck-Nef inh, zVAD death inh)
O=C(CNC(=S)N(Cc1ccccc1Cl)C1CCCC1)NCCN1CCOCC1	none
CCc1ccc(/C=C(/C#N)C(N)=S)s1	none
O=C(Nc1cccc(S(=O)(=O)NC2=NCCC2)c1)c1cc(Cl)ccc1[N+](=O)[O-]	none (no result: Runt-CBFb FRET, TNF death inh, Runt-SMMHC FRET, Hck-Nef inh, zVAD death inh)
O=C(Cc1ccccn1)c1ccc(F)cc1	none (no result: Runt-CBFb FRET, TNF death inh, Runt-SMMHC FRET, Hck-Nef inh, zVAD death inh)
CC(C)n1cnc2c(Nc3cccc(F)c3)nc(NCCO)nc21	Hck-Nef inh 96.7 | Hck Nef conf active
COc1ccccc1C(=O)Oc1ccc2c(c1)O/C(=C\c1ccncc1)C2=O	Hck-Nef inh 75.6 | Hck Nef conf active
O=[N+]([O-])c1ccc(-c2nn(-c3ccccc3)cc2/C=N/n2c(-c3ccncc3)n[nH]c2=S)cc1	Hck-Nef inh 53.6 | Hck Nef conf inactive
Cc1ccc(C2=NOC(=O)/C2=C\C=C\c2ccccc2)cc1	Hck-Nef inh 56 | Hck Nef conf inactive
NC(=S)n1[nH]c(-c2ccc([N+](=O)[O-])cc2)c(N=Nc2ccc(O)cc2)c1=O	RanGTP-Imp inh inconclusive
O=C(c1cnn(C(=O)COc2ccccc2F)c1)c1cc(F)ccc1O	Hck-Nef inh 75 | Hck Nef conf active
Cc1cc(O)c(C(=O)/C=C/c2ccccc2O)c(=O)o1	none (no result: Runt-CBFb FRET, TNF death inh, Runt-SMMHC FRET, Hck-Nef inh, zVAD death inh)
Oc1cc2c(cc1C(c1ccc(Br)cc1)N1CCCC1)OCO2 (stereo unspecified)	Hck-Nef inh 73.2 (no result: RanGTP-Imp inh) | Hck Nef conf inactive

Bioassay records deposited in PubChem by several laboratories.
